# Laboratory results as given in ChEMBL document CHEMBL4052821, “Chemical Modification for Proteolytic Stabilization of the Selective αvβ3 Integrin RGDechi Peptide: in Vitro and in Vivo Activities on Malignant Melanoma Cells” (J Med Chem, 2017).
# Activity calls are given as the source filed them. No cut-off for these calls is given here. Where a SMILES comes first, the peptide text is derived from it.
# Legend:
# [1] = Antimigratory activity in alphavbeta3 integrin overexpressing human WM266 cells at 50 uM after 48 hrs by wound healing assay relative to control; format: functional
# Procedure, shortened: (§1)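 Confluent WM266 monolayers scratched with a pipette tip, washed with PBS, then given medium containing peptide (50 μM). Phase-contrast images taken at 0, 24 and 48 h. Wound width expressed as % of the 0 h value. Three experiments in triplicate.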
# [2] = tested on: WM266; assay: Antiinvasive activity in alphavbeta3 integrin overexpressing human WM266 cells at 50 uM after 18 hrs by Transwell assay relative to control; format: functional, cell-based
# Procedure, shortened: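 Transwell inserts (8 μm) coated with ECL Cell Attachment. EDTA-detached WM266 cells (1 × 10^5, serum-free RPMI) with peptide (50 μM) in the upper chamber, 10% FBS RPMI below. Incubated 18 h at 37 °C. Invaded cells formalin-fixed, crystal violet stained and counted in four fields per chamber. Duplicate chambers.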
# [3] = tested on: Serum; assay: Metabolic stability in human serum at 1 mg/ml after 3 to 24 hrs by RP-HPLC method; format: ADME, cell-free
# Procedure, shortened: (§2)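 Peptide solution (1 mg/mL, 160 μL) mixed with 400 μL human serum at 37 °C. Aliquots taken at 1, 2, 4, 8, 24 and 48 h were quenched with 15% TFA and centrifuged. Supernatants analysed by LC–MS, following loss of the intact-peptide peak.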
# [4] = (§3) Antiadhesive activity in alphavbeta3 integrin overexpressing human WM266 cells assessed as inhibition of cell binding to anti-alphaVbeta3 antibody at 50 uM after 1 hr by crystal violet staining-based assay relative to control; format: functional; settings: WM266, 1 h
# Procedure, shortened: (§4)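 Plates coated with anti-αvβ3 antibody LM609 (10 μg/mL). WM266 cells (1.5 × 10^4/well) incubated with peptide (50 μM) for 1 h. Nonadherent cells washed off, adherent cells measured by crystal violet optical density as % of untreated control. At least three independent experiments in duplicate.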
# [5] = Antimigratory activity in alphavbeta3 integrin overexpressing human WM266 cells at 50 uM after 24 hrs by wound healing assay relative to control; format: functional; procedure, shortened: as §1
# [6] = (§5) Antiadhesive activity in alphavbeta3 integrin overexpressing human WM266 cells assessed as inhibition of cell adhesion onto vitronectin preincubated for 30 mins followed by cell seeding on vitronectin measured after 1 hr by crystal violet staining-based assay; format: functional
# Procedure, shortened: (§6)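 Dose–response adhesion: WM266 cells preincubated with increasing peptide concentrations, then seeded on plates precoated with vitronectin or fibronectin (10 μg/mL). Adherent cells quantified after 1 h by crystal violet staining as % of untreated control. IC50 derived from this curve; means ± SE of three independent experiments in triplicate.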
# [7] = In vivo tumor uptake in CD1 nu/nu athymic mouse xenografted with alphavbeta3 integrin overexpressing human WM266 cells using NIR750 labeled compound at 1 nmol, iv after 3 to 24 hrs by fluorescence molecular tomography; format: ADME, organism-based, Neoplasm
# Procedure, shortened: (§7)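 Peptides conjugated to VivoTag-S 750 NHS ester. 10 × 10^6 WM266 cells implanted in the right flank of CD1 nu/nu mice, fed alfalfa-free chow. At about 0.5 cm3 tumour volume, 1 nmol conjugate given i.v. (3 mice/group) under isoflurane. Whole-body FMT imaging at 3, 5 and 24 h, reported as tumour ROI counts/energy. Tumours excised at 24 h for ex vivo FMT.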
# [8] = tested on: HeLa; assay: Antiadhesive activity in alphavbeta5 integrin overexpressing human HeLa cells assessed as inhibition of cell binding to anti-alphaVbeta5 antibody at 50 uM by RTCA cell index slope-based assay
# [9] = (§8) Antiadhesive activity in alphavbeta3 integrin overexpressing human WM266 cells assessed as inhibition of cell adhesion onto fibronectin preincubated for 30 mins followed by cell seeding on fibronectin measured after 1 hr by crystal violet staining-based assay; format: functional; procedure, shortened: as §6
# [10] = tested on: WM266; assay: (§9) Antiadhesive activity in alphavbeta3 integrin overexpressing human WM266 cells assessed as inhibition of cell adhesion onto fibronectin at 50 uM preincubated for 30 mins followed by cell seeding on fibronectin by RTCA relative to control; format: functional
# Procedure, shortened: (§10)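 WM266 cells (4 × 10^4, RPMI/10% FBS) preincubated 30 min at 4 °C with peptide (50 μM) in adhesion buffer, then seeded on wells coated overnight at 4 °C with 10 μg/mL matrix and blocked with 1.5% BSA. Impedance cell index read every minute over 0–24 h. Adhesion rate taken as slope between two time points, expressed as % of untreated control.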
# [11] = tested on: WM266; assay: as §3; format: functional; procedure, shortened: as §4
# [12] = tested on: WM266; assay: (§11) Antiadhesive activity in alphavbeta3 integrin overexpressing human WM266 cells assessed as inhibition of cell adhesion onto vitronectin at 50 uM preincubated for 30 mins followed by cell seeding on vitronectin by RTCA relative to control; format: functional; procedure, shortened: as §10
# [13] = tested on: Serum; assay: Metabolic stability in human serum at 1 mg/ml after 48 hrs by RP-HPLC method; format: ADME, cell-free; procedure, shortened: as §2
# [14] = as §9; format: functional; procedure, shortened: as §10
# [15] = tested on: WM266; assay: as §5; format: functional; procedure, shortened: as §6
# [16] = biological target: Integrin alpha-V/beta-3 (Homo sapiens) (UniProt P05106+P06756); assay: Competitive binding affinity to alphavbeta3 integrin in human WM266 cells using NIR750-labeled compound at 1 nmole after 1 hr in presence of excess of unlabeled compound by DAPI staining-based confocal microscopic method; format: cell-based
# Procedure, shortened: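 WM266 cells on coverslips incubated with 1 nmol NIR750-labelled peptide in DPBS/5% FBS for 1 h at 4 °C. For competition, cells were first preincubated 1 h at 4 °C with 1000-fold excess unlabelled parent. Cells fixed, DAPI-stained and immunostained for αvβ3, then imaged by confocal microscopy. Colocalization scored by Manders' coefficients.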
# [17] = as §11; format: functional; procedure, shortened: as §10
# [18] = Ex vivo tumor uptake in CD1 nu/nu athymic mouse xenografted with alphavbeta3 integrin overexpressing human WM266 cells using NIR750 labeled compound at 1 nmol, iv after 24 hrs by fluorescence molecular tomography; format: ADME, organism-based, Neoplasm; procedure, shortened: as §7
# [19] = tested on: WM266; assay: Antiadhesive activity in alphavbeta3 integrin overexpressing human WM266 cells assessed as inhibition of cell adhesion onto collagen 1 at 50 uM preincubated for 30 mins followed by cell seeding on collagen 1 by RTCA; format: functional, cell-based; procedure, shortened: as §10
# [20] = tested on: WM266; assay: as §8; format: functional; procedure, shortened: as §6
Structure (SMILES),Activity [1] [%],Activity [2],Stability [3],inhibition at 50 µM [4] [%],Activity [5] [%],IC50 [6] [µM],Drug uptake [7],inhibition [8],IC50 [9] [µM],inhibition [10],inhibition [11],inhibition [12],Stability [13],inhibition at 50 µM [14] [%],inhibition [15],Activity [16],inhibition at 50 µM [17] [%],Drug uptake [18],inhibition [19],inhibition [20]
"CSCC[C@H](NC(=O)CC[C@@H]1NC(=O)[C@H](CC(=O)O)NC(=O)CNC(=O)[C@H](CCCNC(=N)N)NC(=O)[C@H](CCCCN)NC1=O)C(=O)N[C@@H](CC(=O)O)C(=O)N[C@@H](CC(=O)O)C(=O)N1CCC[C@H]1C(=O)NCC(=O)N[C@@H](CCCNC(=N)N)C(=O)N[C@@H](CC(N)=O)C(=O)N1CCC[C@H]1C(=O)N[C@@H](Cc1cnc[nH]1)C(=O)N[C@@H](CCCCNC(N)=O)C(=O)NCC(=O)N1CCC[C@H]1C(=O)N[C@@H](C)C(=O)N[C@H](C(=O)O)[C@@H](C)O (HELM PEPTIDE1{M.D.D.P.G.R.N.P.H.[NC(=O)NCCCC[C@H](N[*:1])C(=O)[*:2]].G.P.A.T}|PEPTIDE2{R.G.D.E.K}$PEPTIDE1,PEPTIDE2,1:R1-4:R3|PEPTIDE2,PEPTIDE2,1:R1-5:R2$$$V2.0)",20,Active,Unstable,40,31,25.5,Active,inactive,53,,,,,,,,,,,
N=C(N)NCCC[C@@H]1NC(=O)CNC(=O)[C@H](CC(=O)O)NC(=O)[C@@H](Cc2ccccc2)NC(=O)[C@H](CCCCN)NC1=O,,Active,,,,,,Active,,Active,Active,Active,,,,,,,,
"CSCC[C@H](NC(=O)CC[C@@H]1NC(=O)[C@H](CC(=O)O)NC(=O)CNC(=O)[C@H](CCCNC(=N)N)NC(=O)[C@H](CCCCN)NC1=O)C(=O)N[C@@H](CC(=O)O)C(=O)N[C@@H](CC(=O)O)C(=O)N1CCC[C@H]1C(=O)NCC(=O)N[C@@H](CCCNC(=N)N)C(=O)N[C@@H](CC(N)=O)C(=O)N1CCC[C@H]1C(=O)N[C@@H](Cc1cnc[nH]1)C(=O)N[C@@H](CCCCNC(N)=O)C(=O)NCC(=O)N1CCC[C@H]1CN[C@@H](C)C(=O)N[C@H](C(=O)O)[C@@H](C)O (HELM PEPTIDE1{M.D.D.P.G.R.N.P.H.[NC(=O)NCCCC[C@H](N[*:1])C(=O)[*:2]].G.[C[C@H](NC[C@@H]1CCCN1[*:1])C(=O)N[C@H](C(=O)O)[C@@H](C)O]}|PEPTIDE2{R.G.D.E.K}$PEPTIDE1,PEPTIDE2,1:R1-4:R3|PEPTIDE2,PEPTIDE2,1:R1-5:R2$$$V2.0)",33,Active,,40,54,5.2,Active,inactive,20.7,,,,Stable,33,Dose-dependent effect,Active,55,Active,inactive,Dose-dependent effect
